# DTT redox prof: compounds producing H2O2 with reducing agent – biochemical, NIH compound library profiling, artefact control for MLSCN library redox annotation, primary screen. DTT-dependent redox cycling H2O2, phenol red/HRP absorbance; 100% = 100 µM peroxide control, 0% = buffer. activation, % at 10 µM. hit rate 0.03% among 200,000. AID 878;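 active = activation of at least 50% relative to the plate's high and low controls in the primary single-dose screen; inactive = activation below 50%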;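 also: compound incubated with DTT at 0.8 mM final as the reducing agent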
# MT stabilizer: stabilizes microtubules in HeLa cells. HeLa tubulin immunostaining HCS, 24 h; share of cells brighter than vehicle mean+2SD. % tubulin-high responders, % at 10 µM. hit rate 0.83% among 200,000. AID 2205;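 active = plate Z-score above 3 for both tubulin-high and condensed-nucleus cell shares, with cell loss under 80%, at 10 µM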;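 also: anti alpha tubulin signal scored within the nucleus-defined area of each cell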
# ROMK primary: human ROMK K+ channel modulation, primary screen | P48048 | Tet-inducible ROMK, thallium flux fluorescence; actives lie on both sides | B-score at 10 µM | hit rate 2% among 130,000;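 active = signal ratio slope over the read window, or its plate-corrected B-score, at least 3 SD from the plate mean, either direction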;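 also: B-score of the F/F0 ratio slope over 7 to 12 s after thallium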
# bCat nuc transl: modulators of beta-catenin nuclear translocation. HeLa beta-catenin nuclear translocation, immunofluorescence imaging. nuclear translocation activity, % at 5 µM. hit rate 0.3% among 190,000. AID 1665;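 active = nuclear translocation activity above 50% at 5 µM, with a well cell count of 50 or more; inconclusive = wells under 50 cells across six images, flagged as toxic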;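 also: per-cell ratio of nuclear to cytoplasmic median beta-catenin stain intensity; plate controls were DMSO negative control for no effect and GSK-3 inhibitor IX positive control for full effect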
#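 System: Human HeLa cells, endogenous beta-catenin | Compound dosing: 5 µM primary, 0.02–20 µM confirmation | Timing: 24 h compound exposure at 37°C, 5% CO2 | Measured by: Fluorescence imaging of beta-catenin antibody stain plus DAPI | Read-out basis: % activation of per-cell nuclear versus cytoplasmic median beta-catenin signal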
# Cl transport mod: KCC2 (human) Cl- transport modulation | hit rate 2.2% among 190,000 | B-score of Tl+ flux slope (higher = more flux/activation; lower = inhibition) at 10 µM | AID 1456 | Q9H2X9 | KCC2 cells, thallium flux FluoZin-2 fluorescence;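 active = thallium flux slope and its plate-corrected score both differing from the plate sample mean at a set confidence after two filtering rounds, in either direction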;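 also: slope of fluorescence scaled to starting intensity during 10 to 20 s after thallium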
# Target sequence (Q9H2X9 whole entry, looked up): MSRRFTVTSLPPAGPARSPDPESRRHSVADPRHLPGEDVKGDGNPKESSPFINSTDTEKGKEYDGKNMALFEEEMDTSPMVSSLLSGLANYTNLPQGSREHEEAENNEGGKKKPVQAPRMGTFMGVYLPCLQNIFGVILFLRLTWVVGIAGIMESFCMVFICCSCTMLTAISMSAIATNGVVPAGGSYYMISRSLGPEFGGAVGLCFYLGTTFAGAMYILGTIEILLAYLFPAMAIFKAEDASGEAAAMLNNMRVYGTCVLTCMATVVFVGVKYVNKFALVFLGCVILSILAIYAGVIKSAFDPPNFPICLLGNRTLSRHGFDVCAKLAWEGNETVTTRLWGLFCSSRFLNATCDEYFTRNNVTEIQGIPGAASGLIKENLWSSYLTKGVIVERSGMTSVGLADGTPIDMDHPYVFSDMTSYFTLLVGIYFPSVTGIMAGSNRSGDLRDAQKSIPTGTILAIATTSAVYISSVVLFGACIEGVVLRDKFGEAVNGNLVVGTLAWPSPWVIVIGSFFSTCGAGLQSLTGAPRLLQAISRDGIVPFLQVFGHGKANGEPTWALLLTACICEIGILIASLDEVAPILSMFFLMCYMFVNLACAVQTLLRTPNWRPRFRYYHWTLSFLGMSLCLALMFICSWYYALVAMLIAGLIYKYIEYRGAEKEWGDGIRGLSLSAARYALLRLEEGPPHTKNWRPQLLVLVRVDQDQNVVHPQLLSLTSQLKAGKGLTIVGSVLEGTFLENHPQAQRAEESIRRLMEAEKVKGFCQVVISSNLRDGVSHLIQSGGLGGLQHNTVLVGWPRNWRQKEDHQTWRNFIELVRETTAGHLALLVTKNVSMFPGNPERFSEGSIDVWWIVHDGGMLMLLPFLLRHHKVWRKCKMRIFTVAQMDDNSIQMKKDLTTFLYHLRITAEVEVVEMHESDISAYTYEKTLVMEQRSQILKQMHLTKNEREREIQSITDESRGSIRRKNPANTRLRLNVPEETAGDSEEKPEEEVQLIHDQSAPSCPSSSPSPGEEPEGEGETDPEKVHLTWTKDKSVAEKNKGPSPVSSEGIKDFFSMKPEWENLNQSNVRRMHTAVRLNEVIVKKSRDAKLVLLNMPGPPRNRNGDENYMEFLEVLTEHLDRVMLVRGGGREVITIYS
# KCC2 sec1: KCC2 (human) modulation, secondary assay; shares compounds with Cl transport mod; HEK293-KCC2, thallium flux, FluoZin2 fluorescence; stronger effect = higher value; normalised thallium flux (F/F0 slope) at 10 µM; hit rate 15% among 3,700; AID 1713;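 active = thallium flux slope above the same plate's solvent-only control mean plus 3 SD; inconclusive = the two replicate wells disagree; inactive = no significant difference from solvent-only control wells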
# KCC2 bumet counter: thallium flux persisting under bumetanide in KCC2 cells, counter-screen secondary assay. shares compounds with Cl transport mod. HEK293-KCC2 + bumetanide/ouabain, thallium flux FluoZin2; stronger effect = higher value. normalized thallium flux at 10 µM. hit rate 49% among 3,700;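 active = thallium entry rate above the same plate's blocked-transporter control wells by more than 3 SD; inconclusive = the two repeat wells disagree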;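 also: raw slope of fluorescence over initial fluorescence between 10 and 20 s after thallium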
# KCC2 sec2: confirmation of human KCC2 transport modulators; shares compounds with Cl transport mod; HEK293-KCC2, thallium flux FluoZin2 fluorescence; actives lie on both sides; F/F0 rise rate, 10–20 s post-thallium; normalized thallium flux at 10 µM; hit rate 23% among 3,700; AID 1715;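 active = thallium flux slope more than 3 SD above or below the plate's solvent-only control mean, mostly below; inconclusive = the two repeat wells disagreed; inactive = no significant shift from solvent-only controls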;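 also: raw slope with 0.1% DMSO as baseline and bumetanide as block control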
# HEK293 Tl flux: counter-screen for KCC2 modulators: effect in parental HEK293 cells. shares compounds with Cl transport mod. thallium flux FluoZin2, ouabain; baseline-ratio fluorescence slope, 10–20 s after thallium. thallium flux rate (normalised fluorescence) at 10 µM. hit rate 46% among 3,700. AID 1716;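 active = thallium flux rate significantly above the same plate's solvent-only control wells, beyond their mean plus 3 SD; inconclusive = the two replicate wells gave conflicting results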
# KCC2 retest ouab: confirmation of human KCC2 modulators with ouabain; hit rate 48% among 3,700; shares compounds with Cl transport mod; HEK293-KCC2, thallium flux FluoZin2 fluorescence; bidirectional: low = inhibitor, high = activator; raw Tl+ flux slope (below DMSO = inhibition, above = activation) at 10 µM;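 active = thallium flux slope beyond 3 SD from same-plate DMSO control mean in most replicates, usually higher, sometimes lower; inconclusive = repeat tests gave conflicting results; inactive = no significant difference from controls in most replicates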;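 also: slope of initial-normalized fluorescence between seconds 10 and 20 after thallium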
# HEK293 Tl flux2: counter-screen for KCC2 modulators: effect in parental HEK293 cells. shares compounds with Cl transport mod. hit rate 33% among 3,700. thallium flux slope at 10 µM. thallium flux FluoZin-2 fluorescence slope;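 active = thallium flux slope above the same plate's solvent-control mean plus 3 SD in both duplicate wells; inconclusive = duplicate wells that disagreed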;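 also: run without ouabain in cells lacking the KCC2 cotransporter; slope of fluorescence scaled to its starting value between 10 and 20 s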
# Numbers without * were called inactive; ? = inconclusive; . = no result shown. Hits are enriched below; roughly 3.7% of the tested compounds scored in any of these assays.
SMILES,DTT redox prof,MT stabilizer,ROMK primary,bCat nuc transl,Cl transport mod,KCC2 sec1,KCC2 bumet counter,KCC2 sec2,HEK293 Tl flux,KCC2 retest ouab,HEK293 Tl flux2
Cc1ccc(S(=O)(=O)N(CC(=O)NCCSCc2ccco2)c2ccc(F)cc2)cc1,0.4,2.8,-0.872,-0.8,-4.26*,0.00593,0.00507,0.0276,0.00604,0.0159*,0.00968
CC1(C)CC2(CCO1)C(Nc1ccccc1)=NC(=S)N2c1ccccc1 (configuration not stated),.,.,-0.655,0.3,13.7*,0.0139*,0.034*,0.035,0.0205*,0.0291,0.0143*
Cn1cc(S(=O)(=O)NCc2ccc(Cl)cc2)c(=O)n(C)c1=O,.,.,1.1,0.0,1.21,.,.,.,.,.,.
CSc1ncc(-c2ccc(Cl)cc2)[nH]1,.,.,-0.639,-2.1,-0.136,.,.,.,.,.,.
CC1CCCC(NC(=O)COC(=O)CCSc2ccccc2)C1C (configuration not stated),-0.5,2.9,0.375,-3.6,.,0.00755,0.00592,0.0338,0.0069,0.0175*,0.0103
COc1ccc(-n2cc(-c3ccc(Cl)cc3)[nH]c2=S)cc1,.,.,.,-0.1,5.66*,0.0246*,0.0132*,0.0302,0.00925*,0.0192,0.0115
CC1CCN(CCOc2ccc(Cl)c(Cl)c2)CC1,-0.2,2.1,-0.541,-2.0,-0.657,.,.,.,.,.,.
Cc1ccc(C(=O)NC(=S)Nc2ccccc2N2CCCC2)cc1[N+](=O)[O-],-0.1,3.8,0.0862,-0.4,5.49*,0.00758,0.0424*,0.0327,0.0176*,0.0397*,0.0116*
CCCCNC(=S)N=Nc1c(O)[nH]c2ccccc12,-2.0,4.2,-0.0357,8.1,25.1*,?,0.0494*,?,0.035*,0.0401*,0.0246*
CN(CCC#N)C(=O)CC(Cc1ccccc1)C1CCOC(C)(C)C1 (configuration not stated),.,.,.,-1.4,-0.255,.,.,.,.,.,.
CC(C)CC(=O)NC(Nc1ccc([N+](=O)[O-])cc1)C(Cl)(Cl)Cl (configuration not stated),-0.1,1.7,-0.0839,-1.1,0.521,.,.,.,.,.,.
COCCNC(=S)N/N=C(\C)c1cc2ccccc2o1,-0.3,2.9,-0.572,-3.1,19*,0.00602,0.0245*,?,0.0224*,0.0286*,0.0183*
COc1cc2c(cc1OC)C(C)N(C(=S)NC(=O)c1ccccc1)CC2 (configuration not stated),-0.5,1.5,.,-0.2,20.5*,?,0.0625*,0.0431*,0.0413*,0.0486*,0.0295*
O=C(NNc1nc(-c2ccc(F)cc2)cs1)c1ccccc1,-2.0,3.2,-0.562,0.4,-4.24*,0.0101,0.00737,0.0275*,0.00477,0.0168*,0.0113
CN(C1CCCCC1)S(=O)(=O)c1cccc(C#N)c1,-0.2,1.6,0.0101,-2.5,-0.889,.,.,.,.,.,.
CCCc1ccc(OCc2ccccc2)c2c(=O)cc(C(=O)OCC)oc12,.,.,0.363,0.3,-0.863,.,.,.,.,.,.
Cc1cccc(NC(=O)CSc2nnc(CSc3nc(C)cc(C)n3)n2Cc2ccco2)c1,1.5,1.7,-2.17,-3.0,.,0.00656,0.00406,0.0299,?,0.0164,0.00933
O=S(=O)(c1cccc2cccc(Cl)c12)N1CCCC1,0.2,2.6,0.843,-0.1,0.449,.,.,.,.,.,.
COc1cccc(C(=O)NNC(=O)Cc2cccs2)c1,-0.9,2.0,.,-3.2,1.39,.,.,.,.,.,.
O=C1ON=C(c2ccccc2)/C1=C/c1ccc(OS(=O)(=O)c2ccccc2)cc1,-0.5,3.7,.,5.2,-0.125,.,.,.,.,.,.
Cc1cc(C)c2c(NC(=O)CCl)nn(C)c2n1,-0.4,5.7,0.266,0.0,-0.13,.,.,.,.,.,.
CCOC(=O)CC1C(=O)NCCN1c1nc2c(C)cccn2c(=O)c1/C=C1\SC(=S)N(CC(C)C)C1=O (configuration not stated),.,.,.,-0.7,-9.05*,0.000693*,-0.00591*,0.0138*,-0.00232*,-0.00164*,0.00405*
CC(C)Cc1cc(C(=O)Nc2sc3c(c2C#N)CCC3)no1,-3.9,1.7,.,.,4.8*,0.00643,0.017*,0.0325,0.0174*,0.0272*,0.014*
Oc1oc(-c2ccccc2)nc1/C=N/c1nccs1,0.4,2.0,.,-1.0,14.4*,0.0161*,0.0822*,0.0324,0.0167*,0.0439*,0.0117*
Cc1cccc(C)c1NC(=O)CSc1nnc(Cn2nnc(-c3ccccc3)n2)n1-c1ccccc1,2.5,1.2,.,2.5,-5.31*,0.00777,0.00568,0.032,0.00722,0.0223,0.0104
SMILES,DTT redox prof,MT stabilizer,ROMK primary,bCat nuc transl,Cl transport mod,KCC2 sec1,KCC2 bumet counter,KCC2 sec2,HEK293 Tl flux,KCC2 retest ouab,HEK293 Tl flux2
c1ccc(OCCN2CCN(Cc3nc(-c4ccc5c(c4)OCO5)no3)CC2)cc1,0.4,3.1,-0.765,2.7,.,.,.,.,.,.,.
COc1ccc(NC(=O)CSc2nc(-c3ccncc3)nn2CC(=O)N2CCCC2)cc1,0.6,2.8,0.0387,-8.5,-4.25*,0.0069,0.00477,0.0279,0.00737,0.018,0.0105
Cc1ccc(-c2n[nH]c(=S)c3ccccc23)cc1,0.0,3.4,1.21,5.0,8.94*,0.00917,0.0246*,0.0295,0.00975*,?,0.00954
O=C(CCNS(=O)(=O)c1cccc2nonc12)NCCc1ccc(Cl)cc1,-2.3,6.5,.,-1.3,-3.56*,?,0.00586,0.0319,0.00694,0.017*,0.00951
Cc1ccc(NC(=O)CCNS(=O)(=O)c2cccc3nonc23)cc1Cl,-1.6,1.5,0.198,-1.7,-0.875,.,.,.,.,.,.
CCOC(=O)NC(=O)CSc1ccc(C)cc1C,-0.4,5.5,-0.863,-1.0,2.86*,0.00934,0.00634,0.0326,?,0.0175,0.0109
Cc1nc2ncnn2c(N2CCN(C(c3ccccc3)c3ccccc3)CC2)c1C,-0.1,6.2,1.04,0.6,.,.,.,.,.,.,.
COC(=O)COc1c(Cl)cc(Cl)c2ccc(C)nc12,0.0,2.6,-2.24,-3.1,6.21*,0.0157,0.0107*,0.0304,0.0109*,0.0193,0.014*
O=c1cc(CSc2ccc(Cl)cc2)nc(-c2ccncc2)[nH]1,0.0,3.1,1.86,-2.7,-1.05,.,.,.,.,.,.
O=C(CSc1nnc(SCc2cccc3ccccc23)s1)N/N=C/c1c[nH]c2ccccc12,0.0,8.6,.,-0.5,-3.92*,0.00573*,0.014*,0.0237*,0.0089*,0.0242*,?

# Screens deposited in PubChem by several laboratories.
